Measurements from ChEMBL document CHEMBL1833841, “Synthesis and biological evaluation of a novel class of isatin analogs as dual inhibitors of tubulin polymerization and Akt pathway” (Bioorg Med Chem, 2011).
Calls of active or inactive are those of the source. The calls are words filed in the database; no cut-off is given here.

Key:
[1] = system: HT-29; assay: Induction of apoptosis in human HT-29 cells assessed as viable cells at 2.5 uM after 24 hrs by PE annexin V and 7-Aminoactinomycin D staining-based flow cytometry (reference value: 93.2%); assay type: functional; details: HT-29, 24 h, read-out: Activity
How it was run: (§1)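 HT29 cells were treated with 1.25–5.0 µM compound or DMSO for 24 h at 37°C, harvested by low-speed centrifugation and washed twice in cold PBS. They were resuspended in binding buffer at 1×10^6 cells/ml, stained with PE annexin V and 7-AAD for 15 min at RT in the dark, and quantified by flow cytometry.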

[2] = system: HT-29; assay: Induction of apoptosis in human HT-29 cells at 1.25 uM after 24 hrs by PE annexin V and 7-Aminoactinomycin D staining-based flow cytometry; assay type: functional
How it was run: (§2)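 HT29 cells (RPMI, 10% FBS) treated with 1.25, 2.5 or 5 μM, or DMSO control, for 24 h at 37 °C. Cells then harvested, washed twice in cold PBS and resuspended at 1×10^6 cells/ml in binding buffer. Stained with PE annexin V and 7-AAD for 15 min at RT in the dark, then analysed by flow cytometry. 7-AAD-positive cells counted as dead.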

[3] = system: HT-29; assay: Induction of apoptosis in human HT-29 cells assessed as dead cells at 2.5 uM after 24 hrs by PE annexin V and 7-Aminoactinomycin D staining-based flow cytometry (reference value: 1.33%); assay type: functional; how it was run: as §2
[4] = system: HT-29; assay: Induction of apoptosis in human HT-29 cells after 24 hrs by PE annexin V and 7-Aminoactinomycin D staining-based flow cytometry; assay type: functional, cell-based; how it was run: as §1
[5] = system: HT-29; assay: Induction of apoptosis in human HT-29 cells assessed as viable cells at 5 uM after 24 hrs by PE annexin V and 7-Aminoactinomycin D staining-based flow cytometry (reference value: 93.2%); assay type: functional; details: HT-29, 24 h, read-out: Activity; how it was run: as §1
[6] = system: HT-29; assay: Induction of apoptosis in human HT-29 cells at 5 uM after 24 hrs by PE annexin V and 7-Aminoactinomycin D staining-based flow cytometry (reference value: 6.8%); assay type: functional; how it was run: as §2
[7] = species: Bos taurus; assay: Inhibition of bovine brain tubulin polymerization at 10 uM after 1 hrs by fluorescence assay
How it was run: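 Compound at 10 µM final, DMSO as control. Fluorescence (ex 360, em 440 nm) read every 10 s for 1 h at 37°C, duplicate wells.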

[8] = system: HT-29; assay: Induction of apoptosis in human HT-29 cells assessed as DNA fragmentation at 5 uM after 48 hrs by TUNEL assay; assay type: functional, cell-based
How it was run: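 1×10^5 HT29 cells/well grown 24 h in 10% serum medium, then exposed to 5 µM compound. Fragmented DNA stained with ApopTag Red in situ kit, Hoechst nuclear counterstain. Red TUNEL-positive versus blue total nuclei scored by fluorescence microscopy.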

[9] = system: HT-29; assay: Induction of apoptosis in human HT-29 cells assessed as early apoptotic cells at 2.5 uM after 24 hrs by PE annexin V and 7-Aminoactinomycin D staining-based flow cytometry (reference value: 1.37%); assay type: functional; how it was run: as §1
[10] = system: HT-29; assay: Inhibition of AKT expression in human HT-29 cells assessed as total AKT level at 1 uM after 24 hrs by Western blotting; assay type: functional, cell-based
How it was run: (§3)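 HT29 cells treated 24 h with 1 or 2 µM compound or no drug. Lysed in HEPES/NaCl/EDTA/NP40 buffer with phosphatase and protease inhibitors. Protein equalized by Bradford, run on 10% gels, semi-dry transfer to nitrocellulose, blocked in 5% milk. Pan-Akt or phospho-Akt rabbit polyclonal primaries overnight at 4°C, HRP secondaries, chemiluminescence. β-actin loading control.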

[11] = target: RAC-alpha serine/threonine-protein kinase (Homo sapiens) (UniProt P31749); assay: Inhibition of AKT phosphorylation in human HT-29 cells assessed as p-AKT level at 1 uM after 24 hrs by Western blotting; assay type: cell-based; how it was run: as §3
Sequence of RAC-alpha serine/threonine-protein kinase (Homo sapiens) (P31749 whole entry): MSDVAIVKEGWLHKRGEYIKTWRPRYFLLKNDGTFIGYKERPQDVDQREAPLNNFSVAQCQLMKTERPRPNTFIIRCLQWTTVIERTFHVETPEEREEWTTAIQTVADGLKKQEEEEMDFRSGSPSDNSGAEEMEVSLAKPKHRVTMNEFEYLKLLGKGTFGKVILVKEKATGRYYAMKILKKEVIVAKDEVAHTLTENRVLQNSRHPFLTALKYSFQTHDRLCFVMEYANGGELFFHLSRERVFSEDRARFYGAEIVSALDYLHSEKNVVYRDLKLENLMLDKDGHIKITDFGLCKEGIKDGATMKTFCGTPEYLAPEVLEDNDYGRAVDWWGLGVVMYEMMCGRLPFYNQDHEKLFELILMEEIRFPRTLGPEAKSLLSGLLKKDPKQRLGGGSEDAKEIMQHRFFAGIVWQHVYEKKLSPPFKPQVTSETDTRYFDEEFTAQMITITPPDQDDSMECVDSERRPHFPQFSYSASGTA

[12] = system: HT-29; assay: Induction of apoptosis in human HT-29 cells assessed as late apoptosis or necrotic cells at 1.25 uM after 24 hrs by PE annexin V and 7-Aminoactinomycin D staining-based flow cytometry (reference value: 4.1%); assay type: functional; how it was run: as §1
[13] = system: HT-29; assay: Induction of apoptosis in human HT-29 cells assessed as viable cells at 1.25 uM after 24 hrs by PE annexin V and 7-Aminoactinomycin D staining-based flow cytometry (reference value: 93.2%); assay type: functional; details: HT-29, 24 h, read-out: Activity; how it was run: as §1
[14] = system: HT-29; assay: Induction of apoptosis in human HT-29 cells assessed as dead cells at 5 uM after 24 hrs by PE annexin V and 7-Aminoactinomycin D staining-based flow cytometry (reference value: 1.33%); assay type: functional; how it was run: as §2
[15] = system: HT-29; assay: Induction of apoptosis in human HT-29 cells assessed as dead cells at 1.25 uM after 24 hrs by PE annexin V and 7-Aminoactinomycin D staining-based flow cytometry (reference value: 1.33%); assay type: functional; how it was run: as §2
[16] = system: HT-29; assay: Induction of apoptosis in human HT-29 cells at 2.5 uM after 24 hrs by PE annexin V and 7-Aminoactinomycin D staining-based flow cytometry; assay type: functional; how it was run: as §2
[17] = system: MEF; assay: Cytotoxicity against mouse MEF cells after 48 hrs by MTS assay; assay type: cell-based
How it was run: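 Mouse embryonic fibroblasts exposed to compound for 48 h; viability then read by MTS colorimetric assay. IC50 derived from the viability data.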

[18] = system: HT-29; assay: Cytotoxicity against human HT-29 cells after 48 hrs by MTS assay; assay type: functional, cell-based; details: HT-29, 48 h
How it was run: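 HT29 cells maintained in RPMI with 10% FBS. 5×10^3 cells/well were left to adhere 24 h, then exposed 48 h to compound (DMSO stock diluted in DMEM, 0.5–50 µM). MTS absorbance at 490 nm normalized to control. IC50 from sigmoidal variable-slope fit. Triplicates, at least two independent experiments.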

[19] = system: HT-29; assay: Induction of apoptosis in human HT-29 cells assessed as early apoptotic cells at 5 uM after 24 hrs by PE annexin V and 7-Aminoactinomycin D staining-based flow cytometry (reference value: 1.37%); assay type: functional; how it was run: as §1
[20] = system: A549; assay: Cytotoxicity against human A549 cells after 48 hrs by MTS assay; assay type: functional, cell-based; details: A549, 48 h
How it was run: (§4)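 A549, MCF-7 and UACC903 cells grown in DMEM with 10% FBS at 37°C, 5% CO2. 5×10^3 cells/well were left to adhere 24 h, then treated 48 h with compound (DMSO stock diluted in DMEM, 0.5–50 µM). MTS read at 490 nm and normalized to control. Dose-response fitted as sigmoidal, variable slope. Triplicates from at least two independent experiments.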

[21] = system: UACC-903; assay: Cytotoxicity against human UACC903 cells after 48 hrs by MTS assay; assay type: functional, cell-based; details: UACC-903, 48 h; how it was run: as §4
[22] = system: HT-29; assay: Induction of apoptosis in human HT-29 cells assessed as late apoptosis or necrotic cells at 5 uM after 24 hrs by PE annexin V and 7-Aminoactinomycin D staining-based flow cytometry (reference value: 4.1%); assay type: functional; how it was run: as §1
[23] = system: HT-29; assay: Induction of apoptosis in human HT-29 cells assessed as increase in caspase 3/7 activation after 24 hrs by fluorescence spectrophotometry; assay type: functional, cell-based
How it was run: (§5)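 HT29 cells seeded at 1×10^4/well and grown 24 h, then treated 24 h with 1.25–5 µM compound or DMSO. Equal volume of Apo-ONE caspase-3/7 reagent added, shaken 30 s, incubated 2 h at RT. Cleaved-substrate fluorescence read at ex 498/em 521 nm, expressed relative to DMSO cells. Means ± SD, triplicate, one representative experiment.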

[24] = system: MCF7; assay: Cytotoxicity against human MCF7 cells after 48 hrs by MTS assay; assay type: functional, cell-based; details: MCF7, 48 h; how it was run: as §4
[25] = system: HT-29; assay: Induction of apoptosis in human HT-29 cells assessed as late apoptosis or necrotic cells at 2.5 uM after 24 hrs by PE annexin V and 7-Aminoactinomycin D staining-based flow cytometry (reference value: 4.1%); assay type: functional; how it was run: as §1
[26] = system: HT-29; assay: Inhibition of AKT expression in human HT-29 cells assessed as total AKT level at 2 uM after 24 hrs by Western blotting; assay type: functional, cell-based; how it was run: as §3
[27] = system: HT-29; assay: Induction of apoptosis in human HT-29 cells assessed as early apoptotic cells at 1.25 uM after 24 hrs by PE annexin V and 7-Aminoactinomycin D staining-based flow cytometry (reference value: 1.37%); assay type: functional; how it was run: as §1
[28] = system: HT-29; assay: Induction of apoptosis in human HT-29 cells assessed as increase in caspase 3/7 activation after 24 hrs by fluorescence spectrophotometry relative to control; assay type: functional; set-up: concentration or dose not given beside the values; how it was run: as §5
[29] = target: RAC-alpha serine/threonine-protein kinase (Homo sapiens) (UniProt P31749); assay: Inhibition of AKT phosphorylation in human HT-29 cells assessed as p-AKT level at 2 uM after 24 hrs by Western blotting; assay type: cell-based; how it was run: as §3

SMILES	viability at 2.5 µM [1]	Activity [2]	Activity [3]	Activity [4]	viability at 5 µM [5]	Activity [6]	inhibition [7]	Activity [9]	Activity [12]	viability at 1.25 µM [13]	Activity [14]	Activity [15]	Activity [16]	IC50 [18]	Activity [19]	IC50 [20]	IC50 [21]	Activity [22]	Activity [23]	IC50 [24]	also measured
N#CSCc1ccc(CN2C(=O)C(=O)c3cc(Br)cc(Br)c32)cc1	60.6%	11.47%	7.76%	Dose-dependent effect	33.1%	66.98%	71%	10.6%	4.46%	88.5%	11.4%	2.59%	39.46%	1.14 µM	2.68%	2.53 µM	2.23 µM	52.9%	Dose-dependent effect	24.7 µM	Activity [8]: Active; inhibition [10]: Active; inhibition [11]: inactive; IC50 [17]: > 20 µM; Activity [25]: 21.1%; inhibition [26]: Active; Activity [27]: 4.42%; fold change (FC) [28]: 16
N#C[Se]CCCCN1C(=O)C(=O)c2cc(Br)cc(Br)c21	–	–	–	–	–	–	–	–	–	–	–	–	–	2.39 µM	–	3.15 µM	9.03 µM	–	–	1.53 µM	–
N#CSCCCN1C(=O)C(=O)c2cc(Br)cc(Br)c21	–	–	–	–	–	–	–	–	–	–	–	–	–	3.24 µM	–	3.53 µM	2.89 µM	–	–	9.78 µM	–
N#C[Se]CCCN1C(=O)C(=O)c2cc(Br)cc(Br)c21	89.6%	7.92%	1.92%	Dose-dependent effect	43.8%	56.28%	63%	2.25%	4.45%	92.1%	1.89%	1.53%	10.44%	3.18 µM	48.6%	3.46 µM	21.6 µM	5.79%	Dose-dependent effect	1.65 µM	Activity [25]: 6.27%; Activity [27]: 1.94%; fold change (FC) [28]: 16
O=C1C(=O)N(Cc2ccc(CBr)cc2)c2c(Br)cc(Br)cc21	–	–	–	–	–	–	–	–	–	–	–	–	–	5.1 µM	–	7.86 µM	2.64 µM	–	–	27.7 µM	–
CC(=O)O[C@H]1C(=O)[C@@]2(C)[C@H]([C@H](OC(=O)c3ccccc3)[C@]3(O)C[C@H](OC(=O)[C@H](O)[C@@H](NC(=O)c4ccccc4)c4ccccc4)C(C)=C1C3(C)C)[C@]1(OC(C)=O)CO[C@@H]1C[C@@H]2O	–	–	–	–	–	–	inactive	–	–	–	–	–	–	–	–	–	–	–	–	–	–
O=C1C(=O)N(CCCN=C=S)c2c(Br)cc(Br)cc21	78.8%	8.54%	2.9%	Dose-dependent effect	38.5%	61.5%	62%	6.93%	3.79%	91.5%	8.22%	1.92%	21.23%	1.56 µM	4.78%	2.13 µM	4.37 µM	48.5%	Dose-dependent effect	8.96 µM	Activity [8]: Active; inhibition [10]: inactive; inhibition [11]: inactive; inhibition [29]: Active; IC50 [17]: > 20 µM; Activity [25]: 11.4%; inhibition [26]: Active; Activity [27]: 2.83%; fold change (FC) [28]: 16
